Where two headings read alike, the source gives them in different places.
How the values were obtained:
[1] = tested on: B cells; conditions: patients with rheumatoid arthritis; cited from earlier work
[2] = Population PK model of venetoclax in healthy subjects; type: in vivo, healthy female subjects
In short: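 Pooled data from 203 healthy women (21–65 y, BMI 18.6–30.1 kg/m2) given oral doses of 10–400 mg, 1–4 times with ≥7-day washout, after a 10-h fast or within 30 min of a low/moderate/high-fat breakfast. Serial plasma sampling up to 96 h; assayed by liquid–liquid extraction LC-MS/MS. Two-compartment nonlinear mixed-effects model with lagged first-order absorption, exponential IIV on CL/F, Vc/F and F, and combined residual error. Covariates kept by backward elimination (P < 0.01); low-fat meal as reference.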

[3] = tested on: B‐lymphocytes; type: in vivo, healthy female subjects; conditions: for time for B‐lymphocytes to recover to 90% of baseline levels: average
In short: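 B-lymphocytes counted at baseline and after dosing. Individual post hoc PK estimates were fixed, then a Friberg-type semimechanistic model was fitted with a linear drug effect. It has a proliferation compartment, sequential transit compartments, a circulating pool, and feedback (baseline/current count, exponent γ). Baseline was the median predose count, with IIV. Log-transformed counts were fitted with additive residual error and checked by goodness-of-fit plots. Simulations covered single doses.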

[4] = cited from earlier work
[5] = tested on: CYP3A; conditions: cited from earlier work
[6] = tested on: P‐glycoprotein; conditions: cited from earlier work
[7] = tested on: breast cancer resistance protein; conditions: cited from earlier work
[8] = 4‐week dog studies, male; no reference given; cited from earlier work
[9] = covariate effect on bio-availability relative to low-fat meal
[10] = model simulation, 200 mg single dose

## rituximab
[1]
  time of reduction in B cells from circulation postinfusion: 1–28 weeks

## CC1(C)CCC(CN2CCN(c3ccc(C(=O)NS(=O)(=O)c4ccc(NCC5CCOCC5)c([N+](=O)[O-])c4)c(Oc4cnc5[nH]ccc5c4)c3)CC2)=C(c2ccc(Cl)cc2)C1 [venetoclax, Venetoclax]
[2]; [9]
  Fasting on F1: 0.29
  Moderate/high‐fat on F1: 1.47
[2]; covariate effect on bio-availability, Chinese ethnicity
  Chinese on F1: 1.53
[2]; covariate effect on bio-availability, coadministration of azithromycin
  Azithromycin on F1: 0.65
[2]; covariate effect on bio-availability, coadministration of rifampin
  Rifampin on F1: 4.91
[2]; covariate effect on bio-availability, low-fat meal is the reference category
  Low fat on F1: 1
[2]; female, human, plasma, oral
  Vd: 99 L
[2]; in vivo
  higher bioavailability with coadministration of rifampin: 391%
  higher clearance with coadministration of rifampin: 167%
  lower bio‐availability with coadministration of azithromycin: 35%
[2]; parameter Fixed, not estimated
  Dose nonlinearity on F1: −0.178
[2]; population PK estimate
  ALAG, absorption lag time: 0.04 days
  KA, absorption rate: 3.83 day⁻¹
[2]; population PK estimate, oral, healthy subjects
  CL/F, apparent clearance: 449 L/day
[2]; relative to a low‐fat meal
  higher bio‐availability with a moderate/high‐fat meal: 47%
  lower bio‐availability under fasting conditions: 71%
[3]; even at the 400 mg dose
  B‐cell count recovered to 90% of baseline: ≤ 2 months
[3]; linear drug effect on B-lymphocytes, PD model parameter estimate
  Slope of drug effect: 20.9
[3]; [10]
  decrease in B‐lymphocytes: 24% (15–35%)
  time for B‐lymphocytes to recover to 90% of baseline levels: 48 (21–64) days
[3]; model simulation, 400 mg single dose
  time for B‐lymphocytes to recover to 90% of baseline levels: 59 (30–66) days
[3]; model simulation, three 200 mg doses every week or every other week
  recovery of B‐lymphocytes to 90% of baseline levels: ≤ 2 months
[3]; simulations/observed data
  time for B‐cell count to rise back to baseline: 2–3 months
[4]; compared with fasting conditions
  increase of venetoclax exposures by food: threefold to fivefold
[4]; healthy subjects
  mean terminal elimination half‐life: 17 h
[4]; subjects with severe hepatic impairment
  mean terminal elimination half‐life: 35 h
[5]
  metabolizing enzyme: mainly metabolized by CYP3A
[6]
  P‐glycoprotein transporter substrate: substrate
[7]
  breast cancer resistance protein transporter substrate: substrate
[8]
  toxicology finding: testicular toxicity (germ cell loss)
